Laboratory results published in ChEMBL document CHEMBL4390656, “Shooting three inflammatory targets with a single bullet: Novel multi-targeting anti-inflammatory glitazones” (Eur J Med Chem, 2019).
Calls of active or inactive are those of the source. The calls are words filed in the database; no cut-off is given here.

Assays:
[1] = Inhibition of soya bean 15-LOX by colorimetric lipoxygenase inhibitor screening assay kit method; set-up: species or system Glycine max
Outline: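 Soybean 15-LOX activity measured with a colorimetric lipoxygenase inhibitor screening kit per the kit instructions.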

THP-1 [2] = assay: Inhibition of PMA-induced human THP1 monocytes differentiation in to macrophages assessed as macrophage metabolic activity preincubated for 6 hrs before PMA stimulation
Rattus norvegicus [3] = species: Rattus norvegicus; assay: Antidiabetic activity in Wistar rat hemi-diaphragm at 2 mg assessed as increase in glucose uptake in absence of insulin by GOD/POD enzymatic method; format: functional, tissue-based
Outline: (§1)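 Wistar rats (150-250 g), fasted overnight, euthanized under ether; diaphragms removed and halved, each half weighed. Glucose in the working solution measured before and after incubation, and uptake taken as initial minus final content at 2 mg drug; expressed as mg/dl/45 min, mean ± SEM.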

Rattus norvegicus [4] = species: Rattus norvegicus; assay: Antidiabetic activity in Wistar rat hemi-diaphragm at 2 mg assessed as increase in insulin-induced glucose uptake by GOD/POD enzymatic method; format: functional, tissue-based; outline: as §1
[5] = biological target: T1, Prostaglandin G/H synthase 1 (Ovis aries, UniProt P05979); assay: Inhibition of ovine COX1 catalytic activity using arachidonic acid as substrate pre-incubated for 10 mins followed by substrate addition and measured after 2 mins by ELISA method
T1 sequence (P05979 whole entry): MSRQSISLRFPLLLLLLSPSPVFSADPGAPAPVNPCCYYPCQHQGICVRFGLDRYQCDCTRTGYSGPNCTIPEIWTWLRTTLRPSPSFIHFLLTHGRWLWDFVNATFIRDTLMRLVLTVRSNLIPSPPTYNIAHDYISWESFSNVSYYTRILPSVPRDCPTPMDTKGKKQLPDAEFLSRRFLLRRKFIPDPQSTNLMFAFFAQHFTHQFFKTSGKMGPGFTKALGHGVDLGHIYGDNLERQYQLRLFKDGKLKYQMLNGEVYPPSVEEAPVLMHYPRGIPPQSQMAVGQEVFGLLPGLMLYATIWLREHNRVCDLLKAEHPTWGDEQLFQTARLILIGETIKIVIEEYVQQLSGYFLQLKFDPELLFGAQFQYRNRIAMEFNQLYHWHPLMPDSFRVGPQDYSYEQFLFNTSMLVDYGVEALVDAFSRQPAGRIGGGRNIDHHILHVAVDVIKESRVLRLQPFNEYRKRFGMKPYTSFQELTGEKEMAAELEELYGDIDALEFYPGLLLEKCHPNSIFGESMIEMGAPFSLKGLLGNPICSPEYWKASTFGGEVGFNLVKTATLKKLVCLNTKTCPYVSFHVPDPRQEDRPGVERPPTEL

Rattus norvegicus [6] = assay: Antiinflammatory activity in rat acute inflammation model assessed as inhibition of formalin-induced paw edema at 5 mg/kg, po measured after 4 hrs relative to control; format: functional
Outline: (§2)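 Adult female albino rats, 150-250 g, acclimatized 1 week. Compounds given orally at 5 mg/kg body weight; percentage edema inhibition measured after 4 h. Celecoxib and diclofenac sodium served as positive controls.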

[7] = biological target: T2, Peroxisome proliferator-activated receptor gamma (Homo sapiens) (UniProt P37231); assay: Transactivation of GAL4 DBD-fused human PPARgamma LBD expressed in HEK293 cells at 10 uM after 24 hrs by luciferase reporter gene assay relative to pioglitazone; format: cell-based
T2 sequence (whole entry): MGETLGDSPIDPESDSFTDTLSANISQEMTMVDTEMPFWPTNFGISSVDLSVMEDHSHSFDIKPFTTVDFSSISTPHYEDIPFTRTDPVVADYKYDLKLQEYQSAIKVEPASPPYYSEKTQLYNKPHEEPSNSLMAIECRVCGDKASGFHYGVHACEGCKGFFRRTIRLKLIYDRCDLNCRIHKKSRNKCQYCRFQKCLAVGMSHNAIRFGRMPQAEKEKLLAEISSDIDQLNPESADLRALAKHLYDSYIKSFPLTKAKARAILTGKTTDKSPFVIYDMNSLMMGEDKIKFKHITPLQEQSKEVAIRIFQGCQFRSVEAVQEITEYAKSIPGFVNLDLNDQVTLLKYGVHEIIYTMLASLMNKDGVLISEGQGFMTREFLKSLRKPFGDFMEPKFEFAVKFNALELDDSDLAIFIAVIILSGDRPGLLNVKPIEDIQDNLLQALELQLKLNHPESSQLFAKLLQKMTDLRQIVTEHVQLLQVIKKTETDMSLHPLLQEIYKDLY
Outline: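 HEK293(T) cells transiently co-transfected with a Gal4 DBD–human PPARγ LBD hybrid and a Gal4 UAS-driven Renilla luciferase reporter. […] Luciferase activity normalized to Renilla and expressed as fold induction over vehicle; triplicates, repeated at least three times.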

THP-1 [8] = assay: Inhibition of PMA-induced human THP1 monocytes differentiation in to macrophages assessed as macrophage metabolic activity up to 300 uM preincubated for 6 hrs before PMA stimulation; format: functional, cell-based
Outline: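 THP-1 cells grown in RPMI-1640 with 10% FBS and seeded at 2×10^5 cells/ml. Drug concentrations applied for 6 h before differentiation with PMA 25 ng/ml for 24 h; wells washed 3x with PBS. Attached cells quantified by MTS viability readout, with a no-PMA blank, normalized to DMSO-pretreated PMA cells. Viability at each drug concentration checked separately over 30 h.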

Rattus norvegicus [9] = assay: Antiinflammatory activity in rat acute inflammation model assessed as inhibition of formalin-induced paw edema at 5 mg/kg, po measured after 4 hrs relative to celecoxib; format: functional; outline: as §2

O=c1c(O)c(-c2ccc(O)c(O)c2)oc2cc(O)cc(O)c12 [QUERCETIN]
IC50 [1]: 3.27 µM

O=C(O)Cc1ccccc1Nc1c(Cl)cccc1Cl [DICLOFENAC]
IC50 (THP-1 [2]): 143 µM

O=C1NC(=S)S/C1=C\c1ccc(OCc2cn(CC(=O)c3ccc(Br)cc3)nn2)cc1
Activity (Rattus norvegicus [3]): Active | Activity (Rattus norvegicus [4]): Active | IC50 [5]: 14.9 µM | IC50 [1]: 4.34 µM

Cc1ccc(-c2cc(C(F)(F)F)nn2-c2ccc(S(N)(=O)=O)cc2)cc1 [CELECOXIB]
inhibition in vivo at 5 mg/kg (Rattus norvegicus [6]): 36.8%

COc1ccc(-n2cc(COc3ccc(/C=C4\SC(=O)NC4=O)cc3)nn2)cc1
Activity [7]: 25 to 45%

O=C1NC(=O)/C(=C/c2ccc(OCc3cn(CC(=O)c4ccc(Br)cc4)nn3)cc2)S1
Activity (Rattus norvegicus [3]): Active | Activity (Rattus norvegicus [4]): Active | IC50 [5]: 13.6 µM | IC50 [1]: 4.97 µM

O=C1NC(=O)/C(=C/c2ccc(OCc3cn(CC(=O)c4ccc(Cl)cc4)nn3)cc2)S1
IC50 [5]: 10.9 µM

O=C1NC(=O)/C(=C/c2ccc(OCc3cn(-c4ccc(Br)cc4)nn3)cc2)S1
Activity [7]: 25 to 45%

CCc1ccc(CCOc2ccc(CC3SC(=O)NC3=O)cc2)nc1 (centres undefined)
Activity (Rattus norvegicus [3]): Active | Activity (Rattus norvegicus [4]): Active | inhibition (THP-1 [8]): inactive

O=C1NC(=S)S/C1=C\c1ccc(OCc2cn(CC(=O)c3ccc(Cl)cc3)nn2)cc1
IC50 [5]: 12.4 µM | IC50 [1]: 4.22 µM

O=C1NC(=O)/C(=C/c2ccc(OCc3cn(Cc4ccc(Br)cc4)nn3)cc2)S1
Activity [7]: 25 to 45%

O=C(O)Cc1ccccc1Nc1c(Cl)cccc1Cl [DICLOFENAC SODIUM]
inhibition in vivo at 5 mg/kg (Rattus norvegicus [6]): 52.1% | inhibition in vivo at 5 mg/kg (Rattus norvegicus [9]): 205%

C#CCOc1ccc(/C=C2\SC(=S)NC2=O)cc1
Activity [7]: 25 to 45%

CC(Cc1ccc(O)c(O)c1)C(C)Cc1ccc(O)c(O)c1 (centres undefined) [NORDIHYDROGUAIARETIC ACID]
IC50 [1]: 10.2 µM
